One data set concerns SK-BR-3. In words: Synergistic antiproliferative activity against lapatinib pretreated human SK-BR-3 cells assessed as combination index at ED90 measured after 72 hrs by celltiter-glo assay. Format: functional. (Cellular ATP, detected with luciferase, serves as a proxy for viable cell number.)
For a further data set, the system named is Calu-6. Briefly: Antiproliferative activity against human Calu-6 cells assessed as reduction in cell proliferation measured after 72 hrs by celltiter-glo assay. Format: functional, cell-based. As to conditions: Calu-6, 72 h. The method, boiled down:
(§1)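 Cells in RPMI 1640 with 10% heat-inactivated FBS at 37°C and 5% CO₂ were seeded at 2 to 3 × 10³ per well. […] Growth was read as cellular ATP by CellTiter-Glo.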

Data set [1] is described as follows: Toxicity in human NCI-H460 cells xenografted CD1 nude mouse assessed as body weight loss at 120 mg/kg, po administered 3 times per week for 2 weeks measured during compound dosing relative to control. Format: organism-based. As to conditions: in vivo, 336 h. (A xenograft is tissue or cells of one species grown in another, often human tumour cells in immunodeficient mice.)

The nature of data set [2]: Toxicity in human NCI-H292 cells xenografted CD-1 mouse assessed as weight loss at 360 mg/kg, po administered once a week for 2 weeks starting 2 hrs post-erlotinib treatment and measured on day 16. As to conditions: in vivo, 384 h, time 16 day. Format: organism-based. The method, boiled down:
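Female CD1-nude mice bearing s.c. NCI-H292 tumours (cells in 50% Matrigel/50% PBS, left flank), randomized at mean 0.2 cm³, n=5/group. Body weight monitored; treatment period ended day 16.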

For data set [3], the system named is HCC1954. Briefly: Antiproliferative activity against human HCC1954 cells assessed as reduction in cell proliferation measured after 72 hrs by celltiter-glo assay. Format: functional, cell-based. As to conditions: HCC1954, 72 h. The procedure, abridged:
as §1

Data set [4] concerns NCI-H460. In words: Synergistic antiproliferative activity against human NCI-H460 cells assessed as combination index at ED75 measured after 72 hrs in presence of gemcitabine by celltiter-glo assay. Format: functional.
In data set [5] the test system is NCI-H358. Briefly: Antiproliferative activity against human NCI-H358 cells assessed as reduction in cell proliferation measured after 72 hrs by celltiter-glo assay. Format: functional, cell-based. As to conditions: NCI-H358, 72 h. The method, boiled down: as §1
The subject of a further data set is NCI-N87. In words: Synergistic antiproliferative activity against human NCI-N87 cells assessed as combination index at ED75 measured after 96 hrs in presence of lapatinib by celltiter-glo assay. Format: functional.
A further data set concerns HCC70. In words: Synergistic antiproliferative activity against lapatinib pretreated human HCC70 cells assessed as combination index at ED75 measured after 72 hrs by celltiter-glo assay. Format: functional.
The next data set relates to NCI-H23. In words: Synergistic antiproliferative activity against human NCI-H23 cells assessed as fold change in erlotinib IC50 at 1 umol/L measured after 72 hrs in presence of erlotinib by celltiter-glo assay relative to erlotinib alone. Format: functional. As to conditions: dose 1 µmol/L.
The test system of data set [6] is NCI-H460. In words: Synergistic antiproliferative activity against human NCI-H460 cells assessed as combination index at ED75 measured after 72 hrs in presence of 5-FU by celltiter-glo assay. Format: functional.
For a further data set, the system named is NCI-H292. Briefly: Antitumor activity against human NCI-H292 cells xenografted in CD-1 mouse assessed as tumor growth suppression at 360 mg/kg, po administered once a week for 2 weeks and measured twice a week during compound dosing by caliper method. Format: functional, organism-based. The procedure, abridged: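 Female CD1-nude mice carried s.c. NCI-H292 cells in Matrigel/PBS and were randomized at 0.2 cm³, n = 5. […] MK-2206 (30% Captisol) was given 2 h later at 120 mg/kg po on days 0, 2, 4, 7, 9, 11, or at 360 mg/kg on days 0 and 7. Control received vehicle. Caliper volume twice weekly.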

Data set [7] addresses RAC-alpha serine/threonine-protein kinase (Homo sapiens) (UniProt P31749). Briefly: Inhibition of AKT in human HCC70 cells assessed as reduction in S6 phosphorylation at S240/S244 residues at 1 umol/L measured after 3 to 24 hrs in presence of lapatinib by Western blot analysis. Format: cell-based. As to conditions: dose 1.0 µmol/L, time 3-24 hrs. The procedure, abridged:
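HCC70 cells at ~70% confluence were exposed to 10 µmol/L lapatinib, 1 µmol/L MK-2206, or both, for 0, 3, 6, 12 or 24 h. Lysates were prepared in Triton X-100/Tris buffer (pH 7.5) with protease and phosphatase inhibitors. Immunoblots after SDS-PAGE and nitrocellulose transfer were probed for pAkt and pS6.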
(In western blotting, separated proteins are transferred to a membrane and probed.)

The subject of data set [8] is NCI-H460. In words: Antitumor activity against human NCI-H460 cells xenografted in CD1 nude mouse assessed as reduction in tumor volume at 120 mg/kg, po administered 3 times per week for 2 weeks in presence of gemcitabine by caliper method. Format: functional, organism-based. The procedure, abridged: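 NCI-H460 cells were injected s.c. in Matrigel/PBS into CD1-nude mice (female in the carboplatin study). Mice were randomized at 0.2 cm³, n = 5. Carboplatin was given at 50 mg/kg or gemcitabine at 100 mg/kg, i.v. in saline, on days 0 and 7. MK-2206 (30% Captisol) was given at 120 mg/kg po on days 0, 2, 4, 7, 9, 11. Tumors measured by caliper twice weekly.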

The test system of data set [9] is NCI-H358. In words: Synergistic antiproliferative activity against human NCI-H358 cells assessed as combination index at ED50 measured after 72 hrs in presence of erlotinib by celltiter-glo assay. Format: functional.
Data set [10] has as its system NCI-H460. In words: Synergistic antiproliferative activity against human NCI-H460 cells assessed as combination index at ED90 measured after 72 hrs in presence of doxorubicin by celltiter-glo assay. Format: functional.
The subject of a further data set is A2780. In words: Induction of apoptosis in human A2780 cells assessed as increase in caspase-3/7 activity measured after 48 hrs in presence of carboplatin by caspase-glo 3/7 assay. Format: functional, cell-based. As to conditions: dose 0.0625-1 µM.
The next data set has as its system NCI-H441. In words: Synergistic antiproliferative activity against human NCI-H441 cells assessed as combination index at ED25 to ED90 measured after 72 hrs in presence of gemcitabine by celltiter-glo assay. Format: functional.
The subject of the next data set is SK-OV-3. In words: Synergistic antiproliferative activity against human SK-OV-3 cells assessed as combination index at ED50 treated 24 hrs prior to lapatinib and measured after 72 hrs by celltiter-glo assay. As to conditions: time 96 hrs. Format: functional.
In data set [11] the test system is HCC1954. Briefly: Synergistic antiproliferative activity against human HCC1954 cells assessed as combination index at ED90 measured after 72 hrs in presence of lapatinib by celltiter-glo assay. Format: functional. The procedure, abridged:
(§2)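 Cells grown in RPMI 1640 with 10% heat-inactivated FBS at 37°C, 5% CO₂. Seeded at 2 to 3 × 10³ per well; drugs added 24 h later. […] Viability read as cellular ATP by CellTiter-Glo. CI calculated by Chou–Talalay from median-effect plots at ED50, ED75 and ED90.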

The nature of data set [12]: Toxicity in human SK-OV-3 cells xenografted CB17/icr SCID mouse at 60 to 120 mg/kg, po administered 3 times per week for 2 weeks starting 2 hrs post lapatinib treatment and measured during compound dosing. Format: organism-based. As to conditions: in vivo, 336 h, dose 60-120 mg/kg. The procedure, abridged: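 SK-OV-3 cells in 50% Matrigel/PBS injected s.c. into flank of female C.B-17/ICR-scid mice; dosing began after 3 wk, randomized at mean tumour 0.13 cm³ (n = 5). Lapatinib 100 mg/kg p.o. in distilled water 5 d/wk for 2 wk; MK-2206 in 30% Captisol p.o. days 0, 2, 4, 7, 9, 11. Body weight and physical signs monitored.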

For the next data set, the system named is MDA-MB-231. In words: Synergistic antiproliferative activity against human MDA-MB-231 cells assessed as combination index at ED50 measured after 72 hrs in presence of docetaxel by celltiter-glo assay. Format: functional. The procedure, abridged: as §2

Calls of active or inactive are those of the source. No cut-off for these calls is given here.

We go through 1 compound from ChEMBL document CHEMBL5705892, “MK-2206, an allosteric Akt inhibitor, enhances antitumor efficacy by standard chemotherapeutic agents or molecular targeted drugs in vitro and in vivo” (Mol Cancer Ther, 2010).

Chain of RAC-alpha serine/threonine-protein kinase (Homo sapiens) (P31749 whole entry): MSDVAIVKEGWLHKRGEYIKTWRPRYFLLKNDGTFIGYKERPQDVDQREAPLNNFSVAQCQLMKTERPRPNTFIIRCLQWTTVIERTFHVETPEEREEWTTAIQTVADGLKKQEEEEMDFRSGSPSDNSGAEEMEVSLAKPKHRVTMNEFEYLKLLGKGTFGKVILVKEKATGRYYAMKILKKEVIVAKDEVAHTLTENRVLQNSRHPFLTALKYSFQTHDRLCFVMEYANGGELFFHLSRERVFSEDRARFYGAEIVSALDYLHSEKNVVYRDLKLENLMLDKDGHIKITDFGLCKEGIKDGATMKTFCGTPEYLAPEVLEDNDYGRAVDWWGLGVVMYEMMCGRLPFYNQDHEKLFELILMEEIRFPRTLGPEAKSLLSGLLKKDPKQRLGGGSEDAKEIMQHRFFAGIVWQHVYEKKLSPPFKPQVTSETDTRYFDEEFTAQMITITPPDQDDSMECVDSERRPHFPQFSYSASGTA

Broadly, the IC50 is the concentration at which inhibition is half-maximal. For `Cl.NC1(c2ccc(-c3nc4ccn5c(=O)[nH]nc5c4cc3-c3ccccc3)cc2)CCC1`, the CI90 in the data set with SK-BR-3 was 0.18; in the data set with NCI-H460 [10] it was 0.17; in the data set with HCC1954 [11], 0.11. Also, the 50% inhibitory concentration (IC50) in the data set with Calu-6 is 28.6 µM; in the data set with HCC1954 [3] it was 2.9 µM; in the data set on NCI-H358 [5], 13.5 µM. For the same compound, the Activity in data set [1] is 7%; in data set [2], “Non-Toxic”; with A2780 it was “Dose-Dependent Effect”; in data set [12], “Non-Toxic”. Also, the CI75 in the data set on NCI-H460 [4] was found to be 0.39; with NCI-N87 it was 0.18; with HCC70 it was 0.18; in the data set on NCI-H460 [6], 0.45. Moreover, the “Ratio IC50” value in the data set on NCI-H23 was found to be 2.4. Moreover, the result in the data set with NCI-H292 and in the data set on NCI-H460 [8] was Active. For the same compound, the inhibition result in data set [7] was “Active”. Besides, the CI50 in the data set with NCI-H358 [9] is 0.44; in the data set with SK-OV-3, 0.18; in the data set with MDA-MB-231, 0.9. Moreover, the CI with NCI-H441 is on record as 0.37.
